Experimental data as given in PMC9398096 (Molecular Cancer Therapeutics, 2021).
Where “and” joins values, the source holds several entries; their conditions need not be identical. Equal entries are not always repeated. Where two headings read alike, the source gives them in different places.

Tests used:
[1] = system: LINE-1 methylation in MDS-L cells; assay: LINE-1 methylation by bisulfite pyrosequencing in MDS-L cells; format: cell-based, human; conditions: 100 nmol/L; for LINE-1 methylation level: untreated 88.9%
[2] = system: LINE-1 methylation in SKM1 cells; assay: LINE-1 methylation by bisulfite pyrosequencing in SKM1 cells; format: cell-based, human; conditions: 100 nmol/L, untreated 82.7%
[3] = Pharmacokinetics in cynomolgus monkeys; format: in vivo, cynomolgus monkey
[4] = mice, Supplementary Table S4, cited from earlier work
[5] = Stability of the base moiety in an aqueous environment; conditions: pH 6
HL60 cells = assay: HL60 xenograft mouse model; format: in vivo, BALB/c Rag-2/JAK3 double-deficient (BRJ) mice; conditions: for LINE-1 methylation in bone marrow cells / hemoglobin levels: DAC 1.0 mg/kg or OR21 2.7 mg/kg twice weekly; for LINE-1 methylation in bone marrow cells: vehicle 83.7%; for hemoglobin levels: at the time of sacrifice, vehicle 17.5 g/dL; for human CD45-positive cells in PB: day 37, vehicle 2.96%; for CD11b-positive cells in PB: late treatment from day +28, days +35 to +40, vehicle 43.3%
HL60R cells = assay: HL60R xenograft model; format: in vivo, mice
[6] = Long-term administration safety in BALB/c mice; format: in vivo; conditions: for anemia (hematopoietic toxicity) / survival on long-term administration: high dose: DAC 2.5 mg/kg or OR21 7.5 mg/kg
In short: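 Non-immunodeficient BALB/c mice received long-term dosing of the test compound at 7.5 (high) or 3.7 (low) mg/kg, or a reference hypomethylating agent at 2.5 or 1.25 mg/kg. Anemia and survival were monitored while dosing continued, through at least day 57.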

[7] = system: AZA-resistant HL60 (HL60R) cells; assay: AZA-resistant HL60; format: cell-based, human; conditions: in vitro; similar extent as DAC, more effectively than AZA
SKM1 cells = assay: SKM1 xenograft mouse model; format: in vivo, BALB/c Rag-2/JAK3 double-deficient (BRJ) mice; conditions: twice weekly from day 7 posttransplantation
MDS and AML cells [8] = assay: Apoptosis of MDS and AML cells; format: cell-based, human
[9] = system: LINE-1 methylation in THP-1 cells; assay: LINE-1 methylation by pyrosequencing in THP-1 cells; format: cell-based, human; conditions: 500 nmol/L, untreated 69.0%
[10] = system: LINE-1 methylation in HL60 cells; assay: LINE-1 methylation by pyrosequencing in HL60 cells; format: cell-based, human; conditions: 500 nmol/L, untreated 83.7
DNMT1 = assay: Western blot of DNMT1 in MDS and AML cell lines; format: cell-based, human; conditions: 100 or 500 nmol/L; MDS-L, SKM1, HL60, THP-1
[11] = system: LINE-1 methylation in KG1a cells; assay: LINE-1 methylation by pyrosequencing in KG1a cells; format: cell-based, human; conditions: 500 nmol/L, untreated 89.1%
MDS-L cells = assay: Flow cytometry of differentiation markers CD11b and HLA-DR; format: cell-based, human
[12] = system: LINE-1 methylation in Kasumi-1 cells; assay: LINE-1 methylation by pyrosequencing in Kasumi-1 cells; format: cell-based, human; conditions: 500 nmol/L, untreated 90.7%
MDS and AML cells [13] = assay: Cell proliferation; format: cell-based, human; conditions: dose-dependent
In short: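 Growth of MDS and AML cell lines was measured by CCK-8 assay after 72 hours of treatment across a dose range. IC50 was derived by nonlinear regression of the dose–response curves.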

[14] = DAC 1.0 mg/kg or OR21 2.7 mg/kg twice weekly from day 5, vehicle 44 days
[15] = DAC 1.0 mg/kg or OR21 2.7 mg/kg twice weekly from day 5
[16] = higher dose: DAC 2.0 mg/kg or OR21 5.4 mg/kg, vehicle 48 days

SMILES	LINE-1 methylation levels, effect of treatment [1]	LINE-1 methylation level [1]	LINE-1 methylation level [2]	half-life [5]	median overall survival (HL60 cells; [14])	LINE-1 methylation in bone marrow cells (HL60 cells)	hemoglobin levels (HL60 cells)	human CD45-positive cells in PB (HL60 cells; [15])	median overall survival (HL60 cells; [16])	CD11b-positive cells in PB (HL60 cells)	anemia (hematopoietic toxicity) [6]	survival on long-term administration [6]	other results
Nc1ncn([C@@H]2O[C@H](CO)[C@@H](O)[C@H]2O)c(=O)n1 [AZA, azacitidine]	did not decrease	88.8%	72.1%	–	–	–	–	–	–	–	–	–	–
Nc1ncn([C@H]2C[C@H](O)[C@@H](CO)O2)c(=O)n1 [DAC, decitabine, reference compound]	–	75.2%	58.4% and 66.9%	~20 h	46.5 days	56.3%	15.6 g/dL and 15.6 (±1.22) g/dL	1.67%	32 days	75.7%	severe anemia	died within 80 days	AUC ([3]; 10.9 μmol/kg (1.67 mg/kg) intravenous): 0.49 (±0.17) μmol/L/hour; enteric bioavailability ([3]; higher dose): did not result in enteric bioavailability; peak plasma concentration of DAC ([4]; administration of 0.88 μmol/L/kg DAC (calculated as an AUC equivalent to that of released DAC)): 0.64 µmol/L; toxicity (HL60R cells): severe toxicity; anemia ([6]; low dose: DAC 1.25 mg/kg or OR21 3.7 mg/kg): more likely than OR21-treated mice to develop anemia
CC[Si](CC)(CC)OC[C@H]1O[C@@H](n2cnc(N)nc2=O)C[C@@H]1O [OR21, 5′-O-triethylsilyl-2′-deoxy-5-azacytidine]	significantly decreased	74.2%	66.9%	20 h	49 days	63.0%	17.1 g/dL and 17.1(±0.31) g/dL	0.75%	57 days	65.5%	developed anemia by day 29, but recovered by day 57	all were still alive after 80 days	growth of HL60R cells [7]: inhibited growth; AUC ([3]; 10.9 μmol/kg (3.75 mg/kg) duodenal administration): 0.25 (±0.14) μmol/L/hour; AUC ([3]; 9.0 mg/kg (26.3 μmol/kg) duodenal administration): 0.45 ± 0.23 µmol/L/h; AUC of released DAC ([4]; intraperitoneal 1.59 μmol/L/kg OR21): 0.38 µmol/L/h; peak plasma concentration of DAC ([4]; intraperitoneal administration of 1.59 μmol/L/kg OR21): 0.43 µmol/L; human CD45-positive cells in peripheral blood (SKM1 cells; day 28, vehicle 6.40%): 0.31%; median overall survival (SKM1 cells; vehicle 29 days): > 53 days; apoptosis (MDS and AML cells [8]; MDS and AML cells, dose-dependent): induced apoptosis; apoptosis of primary cells (MDS and AML cells [8]; primary MDS and AML cells): induced apoptosis of primary MDS and AML cells; LINE-1 methylation level [9]: 64.6%; LINE-1 methylation level [10]: 76.0%; DNMT1 levels versus untreated cells (DNMT1): markedly lower; LINE-1 methylation level [11]: 82.4%; expression of CD11b (MDS-L cells): upregulated; expression of HLA-DR (MDS-L cells): downregulated; LINE-1 methylation level [12]: 78.6%; cell growth (MDS and AML cells [13]): inhibited growth; survival (HL60R cells; P = 0.0188): significantly prolonged survival
